Our source for the inhibition, inhibition in vivo and Inhibition values is ChEMBL document CHEMBL1121643, “Pyrazolo[5,1-b]quinazolin-9-ones: a new series of antiallergic agents” (1981).

Active and inactive are the calls of the source. The calls are words filed in the database; no cut-off is given here.

Assay [1] has as its system Rattus norvegicus. Kind of assay: Ability to inhibit the passive cutaneous anaphylaxis (PCA) reaction in rats by peroral administration; Inactive. The format is functional, organism-based. In a few lines:
(§1)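 Rats were sensitized by intradermal antiserum dilutions at several dorsal sites. After 48 h they were challenged iv with 1 mg ovalbumin in 1 mL saline containing 0.25% Evans blue. Drug was suspended in 1% gum tragacanth in saline and given ip or orally 10–15 min before challenge. Rats were killed 30 min later and the mean orthogonal wheal diameter was measured.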

The subject of assay [2] is Rattus norvegicus. Kind of assay: Ability to inhibit the passive cutaneous anaphylaxis (PCA) reaction in rats by intravenous administration of 1.5 mg/kg. It is filed as functional. In a few lines: (§2)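 Rats were given intradermal antiserum dilutions on the back. At 48 h, drug dissolved in the challenge solution (1 mg ovalbumin, 0.25% Evans blue, 1 mL saline) was injected iv with the antigen; sodium bicarbonate in slight molar excess was used if needed. Wheal diameters were read 30 min later and plotted against antiserum concentration, with the least-squares line extrapolated to a zero-antiserum base value. Five rats per group.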

Assay [3] deals with Rattus norvegicus. The assay is described as follows: Ability to inhibit the passive cutaneous anaphylaxis (PCA) reaction in rats by peroral administration of 5 mg/kg. It is filed as functional. Particulars: route oral. In a few lines:
as §1

Assay [4] relates to Rattus norvegicus. The assay is described as follows: Ability to inhibit the passive cutaneous anaphylaxis (PCA) reaction in rats by intravenous administration of 0.5 mg/kg. The format is functional. In outline: as §2
In assay [5] the test system is Rattus norvegicus. The assay is described as follows: Ability to inhibit the passive cutaneous anaphylaxis (PCA) reaction in rats by intraperitoneal administration of 5 mg/kg. To be noted: ip. It is filed as functional. In a few lines: as §1
Assay [6] relates to Rattus norvegicus. Kind of assay: Inhibition of passive cutaneous anaphylaxis (PCA) reaction in rats, peroral administration 5 mg/kg. The format is functional. Particulars: route oral. In a few lines:
as §1

Assay [7] relates to Rattus norvegicus. The assay is described as follows: Inhibition of passive cutaneous anaphylaxis (PCA) reaction in rats by intraperitoneal administration of 5 mg/kg. The format is functional. Particulars: ip. In outline: as §1
In assay [8] the test system is Rattus norvegicus. Kind of assay: Ability to inhibit the passive cutaneous anaphylaxis (PCA) reaction in rats by intravenous administration of 0.001 mg/kg. The format is functional. In outline:
as §2

Assay [9] concerns Rattus norvegicus. The assay is described as follows: Ability to inhibit the passive cutaneous anaphylaxis (PCA) reaction in rats by peroral administration of 10 mg/kg. To be noted: route oral. It is filed as functional. In a few lines:
as §1

Assay [10] relates to Rattus norvegicus. The assay is described as follows: Ability to inhibit the passive cutaneous anaphylaxis (PCA) reaction in rats by intravenous administration of 0.005 mg/kg. The format is functional. In outline:
as §2

For assay [11], the system named is Rattus norvegicus. The assay is described as follows: Inhibition of the passive cutaneous anaphylaxis (PCA) reaction in rats by intravenous administration of 0.01 mg/kg. The format is functional. In a few lines: as §2
Assay [12] relates to Rattus norvegicus. Kind of assay: Inhibition of the passive cutaneous anaphylaxis (PCA) reaction in rats by intravenous administration of 0.1 mg/kg. It is filed as functional. In a few lines:
as §2

Assay [13] concerns Rattus norvegicus. The assay is described as follows: Ability to inhibit the passive cutaneous anaphylaxis (PCA) reaction in rats by peroral administration of 2 mg/kg. The format is functional. Particulars: read-out: Inhibition, route oral. In outline:
as §1

Assay [14] deals with Rattus norvegicus. The assay is described as follows: Ability to inhibit the passive cutaneous anaphylaxis (PCA) reaction in rats by intraperitoneal administration of 1 mg/kg. Particulars: ip. The format is functional. In a few lines: as §1
The subject of assay [15] is Rattus norvegicus. The assay is described as follows: Ability to inhibit the passive cutaneous anaphylaxis (PCA) reaction in rats by peroral administration. The format is functional. In outline:
as §1

Assay [16] deals with Rattus norvegicus. The assay is described as follows: Ability to inhibit the passive cutaneous anaphylaxis (PCA) reaction in rats by peroral administration of 1 mg/kg. It is filed as functional. Particulars: route oral. In a few lines: as §1
For assay [17], the system named is Rattus norvegicus. Kind of assay: Ability to inhibit the passive cutaneous anaphylaxis (PCA) reaction in rats by intravenous administration of 0.01 mg/kg. It is filed as functional. In a few lines: as §2

For the molecule `O=C(O)c1cc(=O)c2c(OCC(O)COc3cccc4oc(C(=O)O)cc(=O)c34)cccc2o1` [CROMOLYN SODIUM], in the assay on Rattus norvegicus [1], the inhibition result was “inactive”. Further, the inhibition in vivo at 1.5 mg/kg with Rattus norvegicus [2] came to 50%.

Consider `Cn1c2ccccc2c(=O)n2nc(C(=O)O)cc12`, for which the inhibition in vivo at 5 mg/kg stood at 40% with Rattus norvegicus [3] and 100% in the assay with Rattus norvegicus [5]. Also, the inhibition in vivo at 0.5 mg/kg with Rattus norvegicus [4] stood at 100%.

For `COc1cccc2c(O)n3nc(C(=O)O)cc3nc12`, the inhibition in vivo at 5 mg/kg in the assay on Rattus norvegicus [6] amounted to 79%; in the assay on Rattus norvegicus [7], 70%. Moreover, the inhibition in vivo at 0.001 mg/kg in the assay on Rattus norvegicus [8] stood at 8%. Besides, the inhibition in vivo at 10 mg/kg in the assay on Rattus norvegicus [9] was 62%. Besides, the inhibition in vivo at 0.005 mg/kg in the assay with Rattus norvegicus [10] was determined as 31%. The inhibition in vivo at 0.01 mg/kg with Rattus norvegicus [11] was found to be 74%. For the same molecule, in the assay on Rattus norvegicus [12], the inhibition in vivo at 0.1 mg/kg was 100%.

Turning to `Cn1c2ccc(Cl)cc2c(=O)n2nc(C(=O)O)cc12`, in the assay on Rattus norvegicus [4], the inhibition in vivo at 0.5 mg/kg was 70%. Moreover, in the assay on Rattus norvegicus [13], the inhibition in vivo at 2 mg/kg came out at 9%. Moreover, the inhibition in vivo at 1 mg/kg in the assay with Rattus norvegicus [14] (read-out: Inhibition) is 59%.

For `COc1ccc2nc3cc(C(=O)Nc4nn[nH]n4)nn3c(O)c2c1`, the inhibition in vivo at 5 mg/kg in the assay on Rattus norvegicus [7] turned out to be 80%. This molecule also had an inhibition in vivo at 10 mg/kg in the assay on Rattus norvegicus [9] of 43%. The inhibition in vivo at 0.1 mg/kg in the assay with Rattus norvegicus [12] was 90%.

Consider `Cn1c2ccccc2c(=O)n2nc(C(=O)Nc3nn[nH]n3)cc12`, for which the Inhibition with Rattus norvegicus [15] is 0%. For the same molecule, the inhibition in vivo at 5 mg/kg in the assay with Rattus norvegicus [7] came to 51%.

In the case of `O=C(O)c1cc2nc3ccccc3c(O)n2n1`, the values for the inhibition in vivo at 5 mg/kg with Rattus norvegicus [6] and in the assay with Rattus norvegicus [7] were 5% and 100%, respectively. In addition, the inhibition in vivo at 1 mg/kg in the assay with Rattus norvegicus [16] was determined as 23%; in the assay with Rattus norvegicus [14] it was 55%. For the same molecule, the inhibition in vivo at 0.01 mg/kg in the assay on Rattus norvegicus [17] is 0%. The inhibition in vivo at 0.1 mg/kg with Rattus norvegicus [12] was 54%.

In the assay with Rattus norvegicus [7], `COc1ccc2nc3cc(-c4nn[nH]n4)nn3c(O)c2c1` returned an inhibition in vivo at 5 mg/kg of 87%. Further, the inhibition in vivo at 1 mg/kg with Rattus norvegicus [16] worked out at 21%.

By Inhibition is commonly meant the drop in the measured response relative to a control, in per cent.
